In brackets after ≈: the same amount, converted by molar mass. Several values for one entry are separate records, joined by “and”; a condition that tells them apart may be missing. Identical values can stand only once.
Key:
Salmonella typhi = assay: Disc diffusion antibacterial susceptibility test; format: cell-based; conditions: mean ± SD, triplicate, NI = No inhibition
Summary of the method: (§1)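 Bacteria came from a university microbiology laboratory stock. Colonies were suspended in sterile 0.85% saline and matched to McFarland 0.5, then swabbed evenly onto Mueller-Hinton agar. 6 mm filter-paper discs carrying test compound were laid on the agar. Plates were incubated 18 h at 37 °C and inhibition zone diameters measured in mm. Three repeats, reported as mean ± SD.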

brine shrimps nauplii = assay: Brine shrimp lethality assay; format: in vivo; conditions: brine shrimp lethality bioassay, 24 h and 48 h
Summary of the method: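 Test compound was dissolved in DMSO and made up to 5 ml with NaCl solution at four concentrations. Ten nauplii per vial, each concentration run three times; control vial held 10 nauplii in 5 ml seawater. Vials stood at room temperature for 24 h and 48 h. Survivors were counted under a magnifying glass, and average % mortality was calculated per concentration.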

Escherichia coli = assay: Disc diffusion antibacterial susceptibility test; format: cell-based; conditions: mean ± SD, triplicate, NI = No inhibition
Summary of the method: as §1

Bacillus subtilis = assay: Disc diffusion antibacterial susceptibility test; format: cell-based; conditions: 18 h at 37 °C, mean ± SD, triplicate, NI = No inhibition
Summary of the method: as §1

Pseudomonas aeruginosa = assay: Disc diffusion antibacterial susceptibility test; format: cell-based; conditions: mean ± SD, triplicate, NI = No inhibition
Summary of the method: as §1

Aspergillus niger = assay: Mycelial growth inhibition; format: cell-based; conditions: 5 days incubation, mean ± SD, triplicate, NI = No inhibition
Aspergillus flavus = assay: Mycelial growth inhibition; format: cell-based; conditions: 5 days incubation, mean ± SD, triplicate, NI = No inhibition
[1] = system: tested strains (pathogenic bacteria); assay: MIC and MBC by micro-broth dilution, over the tested strains; format: cell-based; conditions: for MBC: read-out: MBC values against the tested organisms; for MIC: read-out: MIC values against the tested strains
Summary of the method: (§2)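 Broth microdilution in Mueller-Hinton broth, using a two-fold test compound series over 0.125 to 128 µg/mL. Wells received 5 µL of inoculum at 10⁴–10⁵ CFU/mL, diluted from a 0.5 McFarland suspension. Each plate had growth (no compound) and sterility controls. After 24 h at 37 °C, 0.5% (w/v) triphenyl tetrazolium chloride was added for a further 24 h at 37 °C. Red colour indicated growth, and MIC/MBC were read visually.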

B. subtilis = assay: MIC and MBC by micro-broth dilution; format: cell-based; conditions: Bacillus subtilis
Summary of the method: as §2

SMILES	Diameter of inhibition zone, S. typhi (-ve) (Salmonella typhi)	% death of brine shrimp (level of toxicity) (brine shrimps nauplii) [%]	Diameter of inhibition zone, E. coli (-ve) (Escherichia coli)	Diameter of inhibition zone, B. subtilis (+ve) (Bacillus subtilis)	Diameter of inhibition zone, P. aeruginosa (-ve) (Pseudomonas aeruginosa)	% inhibition of fungal mycelial growth in mm (20 μg/μL), Aspergillus niger (Aspergillus niger)	% inhibition of fungal mycelial growth in mm (20 μg/μL), Aspergillus. flavus (Aspergillus flavus)	MBC [1] [µg/mL]	MIC [1] [µg/mL]	MIC (B. subtilis) [µg/mL]
CCCCCCCCCCCC(=O)OC[C@H]1O[C@@H](n2cc(C)c(=O)[nH]c2=O)C[C@@H]1OC(=O)c1ccc(Br)cc1 [analog 6, 3́-O-(4-Bromobenzoyl)-5́-O-(lauroyl)thymidine]	9.5 ± 0.1 mm	38.75								
CCCCCCCCCCCCCCCC(=O)O[C@H]1C[C@H](n2cc(C)c(=O)[nH]c2=O)O[C@@H]1COC(=O)CCCCCCCCCCC [analog 5, 5′-O-Lauroyl-3′-O-(palmitoyl)thymidine]	*15.25 ± 0.2 mm		9.00 ± 0.2 mm	14.50 mm and 14.5 ± 0.1 mm	8.50 ± 0.2 mm	57.62 ± 1.1%	*81.55 ± 1.0%			
CCCCCCCCCCCCCC(=O)O[C@H]1C[C@H](n2cc(C)c(=O)[nH]c2=O)O[C@@H]1COC(=O)CCCCCCCCCCC [analog 4, 5́-O-Lauroyl-3́-O-(myristoyl)thymidine]			*12.5 ± 0.2 mm	12.75 mm and 12.75 ± 0.1 mm						
CC[C@H]1OC(=O)[C@H](C)[C@@H](O[C@H]2C[C@@](C)(OC)[C@@H](O)[C@H](C)O2)[C@H](C)[C@@H](O[C@@H]2O[C@H](C)C[C@H](N(C)C)[C@H]2O)[C@](C)(O)C[C@@H](C)CN(C)[C@H](C)[C@@H](O)[C@]1(C)O [Azithromycin, reference compound]	**18 ± 0.2 mm		**17.25 ± 0.1 mm	18.5 ± 0.3 mm	**18.5 ± 0.3 mm					
C[C@@H]1[C@H](O)[C@@H](C)/C=C/C=C/CC/C=C/C=C/C=C/C=C/C(O[C@H]2O[C@H](C)[C@@H](O)[C@H](N)[C@@H]2O)CC2O[C@](O)(CC(O)C(O)CCC(O)CC(O)CC(O)CC(=O)O[C@H]1C)CC(O)C2C(=O)O (some centres unmarked) [Nystatin, reference compound]						**65.4 ± 1.0%	**64.1 ± 1.0%			
CCCCCCCCCCCC(=O)OC[C@H]1O[C@@H](n2cc(C)c(=O)[nH]c2=O)C[C@@H]1O [analog 2, 5́-O-(Lauroyl)thymidine]	*14.50 ± 0.3 mm	36.25	*13.00 ± 0.1 mm		*12.75 ± 0.1 mm	*60.16 ± 1.2%	*82.76 ± 1.0%	8 to 16 (≈ 18.8 to 37.7 µM)	0.125 to 8 (≈ 0.294 to 18.8 µM)	0.125 (≈ 0.294 µM)
CCCCCCCCCCCC(=O)OC[C@H]1O[C@@H](n2cc(C)c(=O)[nH]c2=O)C[C@@H]1OC(=O)c1ccc(C(C)(C)C)cc1 [analog 3, 3́-O-(4-t-Butylbenzoyl)-5́-O-(lauroyl)thymidine]	9.75 ± 0.2 mm			13.25 mm and 13.25 ± 0.2 mm	*11.75 ± 0.4 mm	*65.25 ± 1.1%	*72.95 ± 1.0%	8 to 16 (≈ 13.7 to 27.4 µM)	0.125 to 8 (≈ 0.214 to 13.7 µM)	
